This note sets out measurements from ChEMBL document CHEMBL1122018, “Synthesis and orexigenic activity of some 1-methyl-4-piperidylidene-Substituted pyrrolo[2,1-g][3] benzazepine and dibenzocycloheptene derivatives” (1982).

SMILES strings stand for the structures.

Holding throughout (assay type): functional
The test system of test [1] is Felis catus. The experiment in a line: Average food consumed at the dose of 0.063 mg/kg (po) using 10 cats per dose level at 60 min (control day/ test day); 18/98.
For test [2], the system named is Felis catus. The experiment in a line: Average food consumed at the dose of 0.25 mg/kg (po) using 10 cats per dose level at 180 min (control day/ test day); 25/236.
In test [3] the test system is Felis catus. Kind of test: Average food consumed at the dose of 0.25 mg/kg (po) using 10 cats per dose level at 180 min (control day/ test day); 30/169.
The test system of test [4] is Felis catus. Kind of test: Average food consumed at the dose of 0.25 mg/kg (po) using 10 cats per dose level at 180 min (control day/ test day); 41/138.
The test system of test [5] is Felis catus. Kind of test: Average food consumed at the dose of 0.063 mg/kg (po) using 10 cats per dose level at 30 min (control day/ test day); 17/57.
For test [6], the system named is Felis catus. The experiment in a line: Average food consumed at the dose of 0.50 mg/kg (po) using 10 cats per dose level at 30 min (control day/ test day); 13/68. The following applies: dose 0.5 mg/kg. Summed up: (§1)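 Cats given test compound suspended in 1% methylcellulose, or 1% methylcellulose placebo, by gavage 30 min before a preweighed test meal. Food was offered in surplus for 3 h, and intake was found by reweighing at 30, 60 and 180 min. Ten cats per dose, each dosed no more than once weekly. Test-day intake was compared with the preceding control day by two-tailed paired t test (p < 0.05); values are mean ± SD.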

Test [7] concerns Felis catus. Kind of test: Average food consumed at the dose of 0.50 mg/kg (po) using 10 cats per dose level at 30 min (control day/ test day); 30/147. Conditions: dose 0.5 mg/kg. Summed up:
as §1

The test system of test [8] is Felis catus. Kind of test: Average food consumed at the dose of 0.50 mg/kg (po) using 10 cats per dose level at 30 min (control day/ test day); 35/108. Conditions: dose 0.5 mg/kg. The method in brief:
as §1

Test [9] concerns Felis catus. Kind of test: Average food consumed at the dose of 0.50 mg/kg (po) using 10 cats per dose level at 60 min (control day/ test day); 19/96. Conditions: dose 0.5 mg/kg. The method in brief: as §1
The test system of test [10] is Felis catus. The experiment in a line: Average food consumed at the dose of 0.50 mg/kg (po) using 10 cats per dose level at 60 min (control day/ test day); 33/124. Conditions: dose 0.5 mg/kg. Summed up: as §1
Test [11] relates to Felis catus. The experiment in a line: Average food consumed at the dose of 0.50 mg/kg (po) using 10 cats per dose level at 60 min (control day/ test day); 34/203. Conditions: dose 0.5 mg/kg. Summed up:
as §1

Test [12] relates to Felis catus. Kind of test: Average food consumed at the dose of 0.031 mg/kg (po) using 10 cats per dose level at 180 min (control day/ test day); 27/159.
Test [13] relates to Felis catus. Kind of test: Average food consumed at the dose of 0.031 mg/kg (po) using 10 cats per dose level at 30 min (control day/ test day); 20/55.
The test system of test [14] is Felis catus. The experiment in a line: Average food consumed at the dose of 0.031 mg/kg (po) using 10 cats per dose level at 60 min (control day/ test day); 17/79.
The test system of test [15] is Felis catus. The experiment in a line: Average food consumed at the dose of 0.063 mg/kg (po) using 10 cats per dose level at 180 min (control day/ test day); 17/166.
In test [16] the test system is Felis catus. The experiment in a line: Average food consumed at the dose of 0.50 mg/kg (po) using 10 cats per dose level at 180 min (control day/ test day); 34/273. The following applies: dose 0.5 mg/kg. The method in brief:
as §1

Test [17] concerns Felis catus. Kind of test: Average food consumed at the dose of 0.50 mg/kg (po) using 10 cats per dose level at 180 min (control day/ test day); 36/188. Conditions: dose 0.5 mg/kg. Summed up: as §1
For test [18], the system named is Felis catus. The experiment in a line: Average food consumed at the dose of 0.25 mg/kg (po) using 10 cats per dose level at 30 min (control day/ test day); 24/129.
Test [19] deals with Felis catus. The experiment in a line: Average food consumed at the dose of 0.25 mg/kg (po) using 10 cats per dose level at 30 min (control day/ test day); 32/66. The method in brief: as §1
Test [20] relates to Felis catus. Kind of test: Average food consumed at the dose of 0.50 mg/kg (po) using 10 cats per dose level at 180 min (control day/ test day); 16/141. Conditions: dose 0.5 mg/kg. Summed up: as §1
The subject of test [21] is Felis catus. Kind of test: Average food consumed at the dose of 0.25 mg/kg (po) using 10 cats per dose level at 60 min (control day/ test day); 25/109. The method in brief:
as §1

The test system of test [22] is Felis catus. The experiment in a line: Average food consumed at the dose of 0.25 mg/kg (po) using 10 cats per dose level at 60 min (control day/ test day); 31/179. Summed up:
as §1

The test system of test [23] is Felis catus. The experiment in a line: Average food consumed at the dose of 0.25 mg/kg (po) using 10 cats per dose level at 60 min (control day/ test day); 31/66. The method in brief: as §1
Test [24] concerns Felis catus. The experiment in a line: Average food consumed at the dose of 0.25 mg/kg (po) using 10 cats per dose level at 30 min (control day/ test day); 17/76.

Regarding `CN1CCC(=C2c3ccccc3C=Cc3ccc(C(=O)O)cc32)CC1`, the Average consumed was found to be 94 g in test [1]; 191 g in test [2]; 133 g in [3]; 137 g in test [4]; 68 g in test [5]; 71 g in test [6]. Moreover, the Average consumed in test [7] amounted to 116 g; in [8] it was 72 g; in test [9] it was 94 g; in test [10], 102 g; in [11], 160 g; in test [12], 157 g. The Average consumed in test [13] came to 68 g; in test [14], 95 g; in test [15], 159 g; in [16], 219 g; in test [17], 149 g; in test [18], 108 g. For the same compound, the Average consumed in test [19] stood at 68 g; in test [20], 125 g; in test [21], 90 g; in test [22], 147 g; in test [23], 86 g; in test [24] it was 62 g.
